These results are taken from ChEMBL document CHEMBL1909519, “L-Proline anchored multicomponent synthesis of novel pyrido[2,3-a]carbazoles; investigation of in vitro antimicrobial, antioxidant, cytotoxicity and structure activity relationship studies” (Eur J Med Chem, 2011).

The MIC is the lowest concentration found to suppress growth. Low values mean a more susceptible organism, high ones a less susceptible organism. The IC50 is the concentration that inhibits the measured activity by half.

The subject of test [1] is Staphylococcus aureus. The experiment in a line: Antibacterial activity against Staphylococcus aureus after 24 hrs by agar disk diffusion assay. The class given is functional. An outline of the steps:
(§1)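 Agar well diffusion on nutrient agar against Gram-positive clinical isolates (PSG Hospital, Coimbatore). Compounds in DMSO tested at 0 (control), 25, 50, 75, 100; DMSO as solvent and negative control; ciprofloxacin ([…]) as positive control. Plates incubated 37 ± 2 °C, 24 h; zone of inhibition diameter read in mm.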

For test [2], the system named is SK-OV-3. Nature of the test: Cytotoxicity against human SKOV3 cells up to 50 ug/ml after 48 hrs by SRB assay. The class given is functional, cell-based. An outline of the steps:
(§2)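 Cells in RPMI-1640 with 10% heat-inactivated FBS, 1 mM NaHCO3, 2 mM L-glutamine, 37 °C, 5% CO2; seeded (B16F10 5 × 10⁴ cells/mL, others 1 × 10⁵ cells/mL), 24 h, then compounds in DMSO at 1.56–50 for 48 h, triplicate wells. TCA fixation, SRB staining 30 min, tris extraction, OD 520 nm; IC50 by linear regression, mean ± SD of three independent experiments; cisplatin positive control.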

Test [3] concerns B16-F10. Nature of the test: Cytotoxicity against mouse B16F10 cells after 48 hrs by SRB assay. Type of test: functional, cell-based. As to conditions: B16-F10, 48 h. A digest of the protocol:
as §2
Background: The SRB assay estimates cell density from bound dye.

In test [4] the test system is Escherichia coli. The experiment in a line: Antibacterial activity against Escherichia coli at 25 ug/ml after 24 hrs by agar disk diffusion assay. Conditions: read-out: DIZ; call rule not given here. The class given is functional. A digest of the protocol: (§3)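 Gram-negative clinical isolates (PSG Hospital, Coimbatore) tested by agar well diffusion on nutrient agar. Compounds dissolved in DMSO at 0 (control), 25, 50, 75, 100; DMSO was the negative control and ciprofloxacin ([…]) the positive control. Incubation 37 ± 2 °C for 24 h, then inhibition zone diameter measured in mm.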
On the technique in general: Agar diffusion results depend on both activity and mobility in agar.

Test [5] deals with Radical scavenging activity. The experiment in a line: Antioxidant activity assessed as DPPH radical scavenging activity after 30 mins by micro plate reader. The class given is functional. A digest of the protocol:
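DPPH assay: various compound concentrations brought to volume with ethanol, mixed with 0.1 mM ethanolic DPPH alongside vitamin C standard; shaken 30 min at 24 °C, absorbance read at 517 nm; concentration giving 50% decrease determined.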
A general note: DPPH is a stable violet radical that fades when it is reduced.

The nature of test [6]: Cytotoxicity against human SK-MEL-12 cells up to 50 ug/ml after 48 hrs by SRB assay. Type of test: functional, cell-based. A digest of the protocol: as §2
For test [7], the system named is Escherichia coli. The experiment in a line: Antibacterial activity against Escherichia coli after 24 hrs by agar disk diffusion assay. The class given is functional. A digest of the protocol: as §3
Test [8] relates to Candida albicans. Nature of the test: Antifungal activity against Candida albicans after 48 hrs by agar disk diffusion assay. The class given is functional. A digest of the protocol:
(§4)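 Fungal isolates (PSG Hospital, Coimbatore) grown on Sabouraud dextrose agar; agar well diffusion with compounds in DMSO at 0 (control), 25, 50, 75, 100. DMSO negative control, fluconazole ([…]) positive control. Plates held 28 ± 2 °C for 48 h; zone of inhibition diameter recorded in mm.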

For test [9], the system named is Aspergillus niger. Nature of the test: Antifungal activity against Aspergillus niger at 25 ug/ml after 48 hrs by agar disk diffusion assay. The class given is functional. As to conditions: read-out: DIZ. An outline of the steps: as §4
Test [10] relates to Klebsiella pneumoniae. Nature of the test: Antibacterial activity against Klebsiella pneumoniae after 24 hrs by agar disk diffusion assay. The class given is functional. An outline of the steps: as §3
Test [11] deals with Enterococcus faecalis. Nature of the test: Antibacterial activity against Enterococcus faecalis after 24 hrs by agar disk diffusion assay. The class given is functional. A digest of the protocol:
as §1

Test [12] concerns B16-F10. Nature of the test: Ratio of cisplatin IC50 to compound IC50 for mouse B16F10. Type of test: functional.
For test [13], the system named is Candida albicans. The experiment in a line: Antifungal activity against Candida albicans at 25 ug/ml after 48 hrs by agar disk diffusion assay. The class given is functional. Conditions: read-out: DIZ. A digest of the protocol: as §4
For test [14], the system named is Enterococcus faecalis. The experiment in a line: Antibacterial activity against Enterococcus faecalis at 25 ug/ml after 24 hrs by agar disk diffusion assay. The class given is functional. Conditions: read-out: DIZ. An outline of the steps:
as §1

The next test has as its system A549. Nature of the test: Cytotoxicity against human A549 cells after 48 hrs by SRB assay. Type of test: functional, cell-based. As to conditions: A549, 48 h. An outline of the steps: as §2
The subject of test [15] is Staphylococcus aureus. The experiment in a line: Antibacterial activity against Staphylococcus aureus at 25 ug/ml after 24 hrs by agar disk diffusion assay. Type of test: functional. Conditions: read-out: DIZ. A digest of the protocol:
as §1

The test system of test [16] is Klebsiella pneumoniae. The experiment in a line: Antibacterial activity against Klebsiella pneumoniae at 25 ug/ml after 24 hrs by agar disk diffusion assay. Type of test: functional. As to conditions: read-out: DIZ. An outline of the steps: as §3
The test system of test [17] is Aspergillus niger. The experiment in a line: Antifungal activity against Aspergillus niger after 48 hrs by agar disk diffusion assay. Type of test: functional. An outline of the steps: as §4
Test [18] concerns HCT-15. The experiment in a line: Cytotoxicity against human HCT15 cells after 48 hrs by SRB assay. The class given is functional, cell-based. As to conditions: HCT-15, 48 h. An outline of the steps:
as §2

Test [19] deals with Enterococcus faecalis. The experiment in a line: Antibacterial activity against Enterococcus faecalis at 50 ug/ml after 24 hrs by agar disk diffusion assay. Type of test: functional. As to conditions: read-out: DIZ. A digest of the protocol: as §1
The nature of test [20]: Cytotoxicity against human SK-MEL-12 cells after 48 hrs by SRB assay. Type of test: functional, cell-based. A digest of the protocol: as §2
The test system of test [21] is Staphylococcus aureus. Nature of the test: Antibacterial activity against Staphylococcus aureus at 50 ug/ml after 24 hrs by agar disk diffusion assay. The class given is functional. Conditions: read-out: DIZ. An outline of the steps: as §1
The subject of test [22] is Aspergillus niger. The experiment in a line: Antifungal activity against Aspergillus niger at 50 ug/ml after 48 hrs by agar disk diffusion assay. The class given is functional. As to conditions: read-out: DIZ. A digest of the protocol:
as §4

The test system of test [23] is Klebsiella pneumoniae. Nature of the test: Antibacterial activity against Klebsiella pneumoniae at 50 ug/ml after 24 hrs by agar disk diffusion assay. The class given is functional. Conditions: read-out: DIZ. A digest of the protocol: as §3
The test system of test [24] is SK-OV-3. The experiment in a line: Cytotoxicity against human SKOV3 cells after 48 hrs by SRB assay. Type of test: functional, cell-based. As to conditions: SK-OV-3, 48 h. An outline of the steps: as §2
The test system of test [25] is Candida albicans. Nature of the test: Antifungal activity against Candida albicans at 50 ug/ml after 48 hrs by agar disk diffusion assay. Type of test: functional. As to conditions: read-out: DIZ. A digest of the protocol:
as §4

For test [26], the system named is Escherichia coli. The experiment in a line: Antibacterial activity against Escherichia coli at 50 ug/ml after 24 hrs by agar disk diffusion assay. Conditions: read-out: DIZ. The class given is functional. An outline of the steps: as §3
The subject of test [27] is HCT-15. Nature of the test: Cytotoxicity against human HCT15 cells up to 50 ug/ml after 48 hrs by SRB assay. Type of test: functional, cell-based. A digest of the protocol:
as §2

Values after ≈ are worked out from the molar mass of the structure shown. A value given as a limit tells only on which side of the number the result lay.

As for `Cc1ccc2[nH]c3c(c2c1)CCc1c-3nc(N)c(C#N)c1-c1ccc(Br)cc1`, the MIC was 25 µg/mL (≈ 58.2 µM) against Staphylococcus aureus [1]; 25 µg/mL (≈ 58.2 µM) against Escherichia coli [7]; > 100 µg/mL against Candida albicans [8]; 25 µg/mL (≈ 58.2 µM) against Klebsiella pneumoniae [10]; 25 µg/mL (≈ 58.2 µM) against Enterococcus faecalis [11]; > 100 µg/mL in the test with Aspergillus niger [17]. Besides, the IC50 result is “Not Active” in the test on SK-OV-3 [2]; 2.84 µg/mL (≈ 6.62 µM) in the test with B16-F10 [3]; 140.21 µg/mL (≈ 327 µM) in test [5]; “Not Active” in [6]; 35 µg/mL (≈ 81.5 µM) with A549; 11 µg/mL (≈ 25.7 µM) in the test with HCT-15 [18]. Further, the zone of inhibition at 25 µg/mL in the test with Escherichia coli [4] is 22 mm; in the test on Aspergillus niger [9], 6 mm; with Candida albicans [13], 7 mm; in the test on Enterococcus faecalis [14], 23 mm; in the test on Staphylococcus aureus [15] it was 24 mm; in the test with Klebsiella pneumoniae [16], 25 mm. Also, the “Ratio IC50” value in the test with B16-F10 [12] is 2.

For the molecule `Cc1ccc2[nH]c3c(c2c1)CCc1c-3nc(N)c(C#N)c1-c1cccnc1`, the zone of inhibition at 50 µg/mL in the test with Enterococcus faecalis [19] came to 20 mm; in the test with Staphylococcus aureus [21], 20 mm; with Aspergillus niger [22] it was 3 mm; in the test with Klebsiella pneumoniae [23], 18 mm; in the test with Candida albicans [25], 5 mm; with Escherichia coli [26] it was 19 mm. Further, the MIC was 50 µg/mL (≈ 142 µM) against Staphylococcus aureus [1]; 50 µg/mL (≈ 142 µM) against Escherichia coli [7]; > 100 µg/mL in the test with Candida albicans [8]; 50 µg/mL (≈ 142 µM) in the test with Klebsiella pneumoniae [10]; 50 µg/mL (≈ 142 µM) in the test on Enterococcus faecalis [11]; > 100 µg/mL against Aspergillus niger [17]. Besides, the IC50 stood at 13.7 µg/mL (≈ 39 µM) in the test on B16-F10 [3]; 16.6 µg/mL (≈ 47.3 µM) in [20]; 511.24 µg/mL (≈ 1450 µM) in test [5]; 16.1 µg/mL (≈ 45.9 µM) in the test on A549; 10.6 µg/mL (≈ 30.1 µM) in the test on SK-OV-3 [24]; 47.6 µg/mL (≈ 136 µM) in the test with HCT-15 [18].

For `CCOC(=O)c1c(N)nc2c(c1-c1cccnc1)CCc1c-2[nH]c2ccc(C)cc12`, the zone of inhibition at 50 µg/mL turned out to be 17 mm in the test on Enterococcus faecalis [19]; 19 mm in the test on Staphylococcus aureus [21]; 4 mm in the test on Aspergillus niger [22]; 21 mm with Klebsiella pneumoniae [23]; 9 mm in the test on Candida albicans [25]; 20 mm in the test with Escherichia coli [26]. Moreover, the MIC against Staphylococcus aureus [1] is 50 µg/mL (≈ 125 µM); against Escherichia coli [7], 50 µg/mL (≈ 125 µM); in the test on Candida albicans [8], > 100 µg/mL; with Klebsiella pneumoniae [10], 50 µg/mL (≈ 125 µM); in the test with Enterococcus faecalis [11], 50 µg/mL (≈ 125 µM); in the test with Aspergillus niger [17] it was > 100 µg/mL. For the same molecule, the concentration for half-maximal inhibition (IC50) entry is “Not Active” in the test on SK-OV-3 [2]; 29.4 µg/mL (≈ 73.8 µM) in the test with B16-F10 [3]; 24.9 µg/mL (≈ 62.5 µM) in test [20]; 210.34 µg/mL (≈ 528 µM) in [5]; 43.7 µg/mL (≈ 110 µM) in the test with A549; 33.8 µg/mL (≈ 84.8 µM) in the test on HCT-15 [18].

As to `CCOC(=O)c1c(N)nc2c(c1-c1cc3ccccc3nc1Cl)CCc1c-2[nH]c2ccc(C)cc12`, the half-maximal inhibitory concentration (IC50) entry in the test on HCT-15 [27] is “Not Active”; in the test on B16-F10 [3] it was 20.5 µg/mL (≈ 42.4 µM); in test [20], 27.7 µg/mL (≈ 57.3 µM); in [5], 330.25 µg/mL (≈ 684 µM); in the test on A549, 17.6 µg/mL (≈ 36.5 µM); in the test on SK-OV-3 [24] it was 18.6 µg/mL (≈ 38.5 µM). The MIC is 25 µg/mL (≈ 51.8 µM) against Staphylococcus aureus [1]; 25 µg/mL (≈ 51.8 µM) against Escherichia coli [7]; > 100 µg/mL in the test on Candida albicans [8]; 25 µg/mL (≈ 51.8 µM) in the test with Klebsiella pneumoniae [10]; 25 µg/mL (≈ 51.8 µM) against Enterococcus faecalis [11]; > 100 µg/mL against Aspergillus niger [17]. For the same molecule, the zone of inhibition at 25 µg/mL with Escherichia coli [4] was found to be 23 mm; in the test on Aspergillus niger [9] it was 7 mm; in the test on Candida albicans [13] it was 11 mm; with Enterococcus faecalis [14], 24 mm; in the test on Staphylococcus aureus [15], 25 mm; in the test with Klebsiella pneumoniae [16], 26 mm.
